# Laboratory results published in ChEMBL document CHEMBL1909500, “Synthesis and in vitro anticancer activity of 6,7-methylenedioxy (or 5-hydroxy-6-methoxy)-2-(substituted selenophenyl)quinolin-4-one analogs” (Eur J Med Chem, 2011).
# Activity calls are given as the source filed them. The calls are words filed in the database; no cut-off is given here.
# Columns and labels:
# HL-60 [1] = assay: Cell cycle arrest in human HL60 assessed as cell accumulation in G2/M phase at 1 uM after 24 hrs pretreated with pan-caspase inhibitor z-VAD-fmk for 3 hrs by propidium iodide staining-based flow cytometric analysis; assay type: functional; set-up: scale not given: the % may be the effect or the level left
# Summary of the method: (§1)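 HL-60 cells were preincubated for 3 h with or without the pan-caspase inhibitor z-VAD-fmk, then co-exposed to compound at 1 μM for 24 h. Cells were washed in PBS and fixed overnight in ice-cold 70% ethanol at −20 °C. They were stained for 30 min in the dark with propidium iodide 4 μg/mL, 0.1 mg/ml RNase and 1% Triton X-100. DNA content was read on a FACScan flow cytometer.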
# SNB-75 = assay: Anticancer activity against human SNB75 cells after 48 hrs by MTT assay; assay type: functional; conditions: SNB-75, 48 h
# NCI-H522 = assay: Anticancer activity against human NCI-H522 cells after 48 hrs by MTT assay; assay type: functional; conditions: NCI-H522, 48 h
# COLO 205 = assay: Anticancer activity against human COLO205 cells after 48 hrs by MTT assay; assay type: functional; conditions: COLO 205, 48 h
# NCI-H322M = assay: Anticancer activity against human NCI-H322M cells after 48 hrs by MTT assay; assay type: functional
# HL-60 [2] = assay: Induction of cell cycle arrest at G2/M phase in human HL60 cells assessed as decrease in CDK1 protein expression after 24 hrs by Western blot analysis; assay type: functional, cell-based
# Summary of the method: (§2)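 HL-60 cells at 2 × 10⁵/mL were exposed to the indicated concentrations for 24 h, washed in PBS and lysed for total protein. Immunoblots used HRP-linked secondary antibodies with ECL detection. Cyclin B1, CDK1, caspase-3 (17 kDa active form) and PARP (85 kDa fragment) were quantified and normalised to β-actin.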
# NCI-H460 = assay: Cytotoxicity against human H460 cells after 48 hrs by MTT assay; assay type: functional, cell-based; conditions: NCI-H460, 48 h
# Summary of the method: (§3)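 H460 or HL-60 cells were exposed to vehicle or compound for 48 h. Growth was read by MTT reduction at 570 nm, and IC50 was calculated.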
# HL-60 [3] = assay: Cell cycle arrest in human HL60 assessed as cell accumulation in G0/G1 phase at 1 uM after 24 hrs by propidium iodide staining-based flow cytometric analysis; assay type: functional; summary of the method: as §1
# MDA-MB-468 = assay: Anticancer activity against human MDA-MB-468 cells after 48 hrs by MTT assay; assay type: functional; conditions: MDA-MB-468, 48 h
# HL-60 [4] = assay: Induction of cell cycle arrest at G2/M phase in human HL60 cells assessed as increase in cyclin B1 expression at 0.1 to 1.0 uM after 24 hrs by Western blot analysis; assay type: functional, cell-based; summary of the method: as §2
# HCC 2998 = assay: Anticancer activity against human HCC2998 cells after 48 hrs by MTT assay; assay type: functional; conditions: HCC 2998, 48 h
# SK-OV-3 = assay: Anticancer activity against human SKOV3 cells after 48 hrs by MTT assay; assay type: functional; conditions: SK-OV-3, 48 h
# T47D = assay: Anticancer activity against human T47D cells after 48 hrs by MTT assay; assay type: functional
# OVCAR-3 = assay: Anticancer activity against human OVCAR3 cells after 48 hrs by MTT assay; assay type: functional; conditions: OVCAR-3, 48 h
# SN12C = assay: Anticancer activity against human SN12C cells after 48 hrs by MTT assay; assay type: functional
# MCF7 = assay: Anticancer activity against human MCF7 cells after 48 hrs by MTT assay; assay type: functional; conditions: MCF7, 48 h
# HL-60(TB) = assay: Anticancer activity against human HL-60(TB) cells after 48 hrs by MTT assay; assay type: functional; conditions: HL-60, 48 h
# TK-10 = assay: Anticancer activity against human TK10 cells after 48 hrs by MTT assay; assay type: functional; conditions: TK-10, 48 h
# HL-60 [5] = assay: Cytotoxicity against human HL60 cells after 48 hrs by MTT assay; assay type: functional, cell-based; conditions: HL-60, 48 h; summary of the method: as §3
# SNB-19 = assay: Anticancer activity against human SNB19 cells after 48 hrs by MTT assay; assay type: functional; conditions: SNB-19, 48 h
# NCI-H23 = assay: Anticancer activity against human NCI-H23 cells after 48 hrs by MTT assay; assay type: functional; conditions: NCI-H23, 48 h
# SK-MEL-5 = assay: Anticancer activity against human SK-MEL-5 cells after 48 hrs by MTT assay; assay type: functional; conditions: SK-MEL-5, 48 h
# HL-60 [6] = assay: Growth inhibition of human HL60 cells after 24 to 48 hrs by trypan blue exclusion assay; assay type: functional, cell-based
# Summary of the method: (§4)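 HL-60 cells were given the indicated concentrations for 24 h and 48 h. Viable cells were counted by trypan blue exclusion. Values are mean ± SD of four independent experiments.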
# HCT-116 = assay: Anticancer activity against human HCT116 cells after 48 hrs by MTT assay; assay type: functional; conditions: HCT-116, 48 h
# EKVX = assay: Anticancer activity against human EKVX cells after 48 hrs by MTT assay; assay type: functional
# DU-145 = assay: Anticancer activity against human DU145 cells after 48 hrs by MTT assay; assay type: functional; conditions: DU-145, 48 h
# HL-60 [7] = assay: Growth inhibition of human HL60 cells at 0.1 to 1 uM by trypan blue exclusion assay; assay type: functional, cell-based; conditions: TDE = time-dependent effect; summary of the method: as §4
# HL-60 [8] = assay: Cell cycle arrest in human HL60 assessed as cell accumulation in G2/M phase at 1 uM after 24 hrs by propidium iodide staining-based flow cytometric analysis; assay type: functional; summary of the method: as §1
# HL-60 [9] = assay: Cell cycle arrest in human HL60 assessed as cell accumulation in S phase at 1 uM after 24 hrs by propidium iodide staining-based flow cytometric analysis; assay type: functional; summary of the method: as §1
# HL-60 [10] = assay: Induction of apoptosis in human HL60 cells assessed as cell shrinkage at 1 uM after 24 hrs; assay type: functional, cell-based
# Summary of the method: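 HL-60 cells were exposed to 1 μM for 24 h. Apoptotic morphology, scored as cell shrinkage and apoptotic bodies, was examined by microscopy at 200×.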
# [11] = Anticancer activity against human Hs 578T cells after 48 hrs by MTT assay; assay type: functional
# [12] = read-out: pLC50 (the source's name) (converted)
compound,measurement,setting,value
Cc1ccc(-c2cc(=O)c3cc4c(cc3[nH]2)OCO4)[se]1,Activity,HL-60 [1],55.5%
same,GI50,SNB-75,275 nM
same,CC50,SNB-75; [12],> 100000 nM
same,TGI,SNB-75; read-out: pTGI,> 100000 nM
same,GI50,NCI-H522,288 nM
same,CC50,NCI-H522; [12],> 100000 nM
same,TGI,NCI-H522; read-out: pTGI (converted),537 nM
same,GI50,COLO 205,2630 nM
same,CC50,COLO 205; [12],> 100000 nM
same,TGI,COLO 205; read-out: pTGI,> 100000 nM
same,GI50,NCI-H322M,> 100000 nM
same,CC50,NCI-H322M; [12],> 100000 nM
same,TGI,NCI-H322M; read-out: pTGI,> 100000 nM
same,Activity,HL-60 [2],Dose-dependent effect
same,IC50,NCI-H460,400 nM
same,Activity,HL-60 [3],14.3%
same,GI50,MDA-MB-468,562 nM
same,CC50,MDA-MB-468; [12],> 100000 nM
same,TGI,MDA-MB-468; read-out: pTGI,> 100000 nM
same,Activity,HL-60 [4],Active
same,GI50,HCC 2998,288 nM
same,CC50,HCC 2998; [12],> 100000 nM
same,TGI,HCC 2998; read-out: pTGI,> 100000 nM
same,GI50,SK-OV-3,347 nM
same,CC50,SK-OV-3; [12],> 100000 nM
same,TGI,SK-OV-3; read-out: pTGI,> 100000 nM
same,GI50,T47D,871 nM
same,CC50,T47D; [12],> 100000 nM
same,TGI,T47D; read-out: pTGI,> 100000 nM
same,GI50,OVCAR-3,240 nM
same,TGI,OVCAR-3; read-out: pTGI (converted),457 nM
same,GI50,SN12C,603 nM
same,CC50,SN12C; [12],> 100000 nM
same,TGI,SN12C; read-out: pTGI,> 100000 nM
same,GI50,MCF7,324 nM
same,CC50,MCF7; [12],> 100000 nM
same,TGI,MCF7; read-out: pTGI,> 100000 nM
same,GI50,HL-60(TB),204 nM
same,CC50,HL-60(TB); [12],933 nM
same,TGI,HL-60(TB); read-out: pTGI (converted),437 nM
same,GI50,TK-10,10000 nM
same,CC50,TK-10; [12],> 100000 nM
same,TGI,TK-10; read-out: pTGI,> 100000 nM
same,IC50,HL-60 [5],300 nM
same,GI50,SNB-19,389 nM
same,CC50,SNB-19; [12],> 100000 nM
same,TGI,SNB-19; read-out: pTGI,> 100000 nM
same,GI50,NCI-H23,741 nM
same,CC50,NCI-H23; [12],> 100000 nM
same,TGI,NCI-H23; read-out: pTGI,> 100000 nM
same,GI50,SK-MEL-5,309 nM
same,growth inhibition (GI),HL-60 [6],Dose-dependent effect
same,GI50,HCT-116,288 nM
same,CC50,HCT-116; [12],> 100000 nM
same,TGI,HCT-116; read-out: pTGI,> 100000 nM
same,GI50,EKVX,617 nM
same,CC50,EKVX; [12],> 100000 nM
same,TGI,EKVX; read-out: pTGI,> 100000 nM
same,GI50,DU-145,302 nM
same,CC50,DU-145; [12],> 100000 nM
same,TGI,DU-145; read-out: pTGI,> 100000 nM
same,growth inhibition (GI),HL-60 [7],tde
same,Activity,HL-60 [8],44.3%
same,Activity,HL-60 [9],41.6%
same,Activity,HL-60 [10],Active
same,GI50,[11],347 nM
same,CC50,[11]; [12],> 100000 nM
same,TGI,[11]; read-out: pTGI,> 100000 nM
